The record followed here is ChEMBL document CHEMBL2010721, “Growth inhibition of Mycobacterium smegmatis by prodrugs of deoxyxylulose phosphate reducto-isomerase inhibitors, promising anti-mycobacterial agents” (Eur J Med Chem, 2012).

The test system of test [1] is Mycolicibacterium smegmatis. In words: Antimycobacterial activity against Mycobacterium smegmatis at 15 nmol/disc after 24 hrs by paper disc diffusion method. The class given is functional. An outline of the steps:
(§1)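 M. smegmatis (grown at 37 °C) was spread from a tenfold-diluted overnight culture on agar plates containing yeast extract, malt extract, CaCO₃ and glucose. Compounds were dissolved at 100 mM in DMSO or water, and 4 µL was put on each 6 mm disc. Isoniazid was dissolved at 7.5 mM, and 2 µL was put on each disc. Inhibition zones were read after 24 h at 37 °C.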
A general note: In agar diffusion tests the substance spreads into inoculated agar from a disc or well.

In test [2] the test system is Mycolicibacterium smegmatis. In words: Antimycobacterial activity against Mycobacterium smegmatis assessed as viability at 10 uM after 1 hr by resazurin test. It counts as functional, organism-based. An outline of the steps:
(§2)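 A fresh M. smegmatis preculture was adjusted to McFarland 0.5. Then 0.2 mL went into 1.8 mL medium with inhibitor (final isoniazid 10–40 µM; other compound 250–1000 µM), shaken 24 h at 37 °C. Of this, 50 µL was added to 150 µL fresh medium, in duplicate, plus 0.01% resazurin. Plates were kept at 37 °C, and the blue-to-pink change was followed by eye for 12 h, with growth and sterile controls.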

Test [3] concerns Mycolicibacterium smegmatis. In words: Antimycobacterial activity against Mycobacterium smegmatis assessed as viability at 20 uM after 5 to 12 hrs by resazurin test. The class given is functional, organism-based. An outline of the steps:
as §2

The subject of test [4] is Mycolicibacterium smegmatis. In words: Antimycobacterial activity against Mycobacterium smegmatis. The class given is functional.
In test [5] the test system is Mycobacterium tuberculosis. The test is described as follows: Antimycobacterial activity against Mycobacterium tuberculosis. The class given is functional.
Test [6] deals with Mycolicibacterium smegmatis. The test is described as follows: Antimycobacterial activity against Mycobacterium smegmatis at 400 nmol/disc after 24 hrs by paper disc diffusion method. The class given is functional. The essentials:
as §1

Test [7] deals with Escherichia coli. The test is described as follows: Antimycobacterial activity against Escherichia coli at 400 nmol/disc after 24 hrs by paper disc diffusion method. The class given is functional, organism-based.
Test [8] deals with T1, 1-deoxy-D-xylulose 5-phosphate reductoisomerase (Mycobacterium smegmatis (strain ATCC 700084 / mc(2)155), UniProt A0QVH7).
T1 sequence (A0QVH7 whole entry): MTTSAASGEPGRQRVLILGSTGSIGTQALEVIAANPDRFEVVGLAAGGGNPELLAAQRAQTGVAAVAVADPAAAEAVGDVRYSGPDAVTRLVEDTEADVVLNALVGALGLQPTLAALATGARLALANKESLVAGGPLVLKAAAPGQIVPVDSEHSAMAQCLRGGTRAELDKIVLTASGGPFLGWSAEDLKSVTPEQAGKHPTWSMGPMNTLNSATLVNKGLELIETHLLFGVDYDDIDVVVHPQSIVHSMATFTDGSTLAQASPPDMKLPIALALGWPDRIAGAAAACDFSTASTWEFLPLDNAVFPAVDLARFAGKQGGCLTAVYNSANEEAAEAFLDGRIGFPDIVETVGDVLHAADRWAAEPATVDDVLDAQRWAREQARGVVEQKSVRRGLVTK
The test is described as follows: Inhibition of Mycobacterium smegmatis DSM 43756 ATCC 19420 N-terminal his-tagged DXR expressed in XL1-blue Escherichia coli using NADPH and DXP as substrate preincubated for 2 mins […]. Also noted: species or system Mycolicibacterium smegmatis. An outline of the steps: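 N-terminal His-tagged M. smegmatis DXR, Ni²⁺-purified and kept in glycerol/NaCl buffer. Assay at 37 °C in 50 mM Tris/HCl pH 7.5 with 3 mM MgCl₂, 2 mM DTT, 0.15 mM NADPH and 0.5 mM DXP. Enzyme and inhibitor were preincubated 2 min with NADPH, then DXP started the reaction. Initial rates were read as A340 decrease. Inhibitor range was 0.1–0.6 or 0.2–2 µM. IC50 came from residual activity vs log concentration, mean of two determinations.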

Test [9] addresses T2, 1-deoxy-D-xylulose 5-phosphate reductoisomerase (Mycobacterium smegmatis (strain ATCC 700084 / mc(2)155)) (UniProt A0QVH7).
T2 sequence (whole entry): T1 sequence (A0QVH7 whole entry)
In words: Inhibition of Mycobacterium smegmatis DSM 43756 ATCC 19420 N-terminal his-tagged DXR expressed in XL1-blue Escherichia coli using NADPH and DXP as substrate at 1 uM […]. Conditions: Mycolicibacterium smegmatis.

The subject of test [10] is Escherichia coli. In words: Inhibition of Escherichia coli DXR at 1 uM.
The subject of test [11] is Mycolicibacterium smegmatis. In words: Antimycobacterial activity against Mycobacterium smegmatis assessed as viability at 250 uM after 15 mins by resazurin test. The class given is functional, organism-based. The essentials:
as §2
A general note: Resazurin is reduced to fluorescent resorufin, in cell work by metabolically active cells.

Test [12] concerns Mycolicibacterium smegmatis. The test is described as follows: Antimycobacterial activity against Mycobacterium smegmatis assessed as viability at 500 uM after 5 hrs by resazurin test. It counts as functional, organism-based. An outline of the steps:
as §2

Test [13] addresses T1, 1-deoxy-D-xylulose 5-phosphate reductoisomerase (Mycobacterium smegmatis (strain ATCC 700084 / mc(2)155), UniProt A0QVH7). The test is described as follows: Inhibition of Mycobacterium smegmatis DXR. Also noted: species or system Mycolicibacterium smegmatis. An outline of the steps:
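His-tagged M. smegmatis DXR (N-terminal tag, expressed in E. coli, Ni2+ column purified) was pre-incubated with inhibitor and 0.15 mM NADPH for 2 min at 37 °C in 50 mM Tris/HCl pH 7.5, 3 mM MgCl2, 2 mM DTT. Reaction started with 0.5 mM DXP; initial rates from NADPH absorbance decrease at 340 nm. IC50 from residual activity versus log inhibitor concentration; mean of two independent determinations.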

Converted amounts (≈) assume the structure as drawn. The source made the active and inactive calls. No cut-off for these calls is given here.

As a reminder, the MIC is the lowest concentration that inhibits growth of the organism. Low values mean greater potency, high ones weaker potency. In the case of `NNC(=O)c1ccncc1` [ISONIAZID], the “diameter of the inhibition zone (DIZ)” value in [1] is 29 mm. Also, the “growth inhibition (GI)” value in test [2] and in [3] was “inactive” each time. Besides, the MIC in test [4] was determined as 10 µM (≈ 1.37 µg/mL); in test [5], 7 µg/mL (≈ 51 µM).

Consider `CN(O)C(=O)CCCP(=O)(OCOC(=O)C(C)(C)C)OCOC(=O)C(C)(C)C`, for which the “diameter of the inhibition zone (DIZ)” value in test [6] was determined as 15 mm. This compound also had a minimal inhibitory concentration (MIC) in [5] of 50 µg/mL (≈ 118 µM). The “growth inhibition (GI)” value in the test with Escherichia coli [7] is “inactive”.

Take `CN(O)C(=O)CCCP(=O)(OCOC(=O)c1ccccc1)OCOC(=O)c1ccccc1`: the “diameter of the inhibition zone (DIZ)” value in test [6] was determined as 11 mm. For the same compound, the minimal inhibitory concentration (MIC) in test [5] was 25 µg/mL (≈ 53.7 µM). In the test on Escherichia coli [7], the “growth inhibition (GI)” value is “inactive”.

A word on the IC50: it is the point on the concentration scale where inhibition reaches its midpoint. A high value points to lower potency. Turning to `CC(=O)N(O)CCCP(=O)(O)O` [FR-900098], in test [8], the IC50 came out at 320 nM. For the same compound, the “growth inhibition (GI)” value in [6] is “inactive”.

`CCCC(=O)OCOP(=O)(CCCC(=O)N(C)O)OCOC(=O)CCC`: the inhibition entry (in test [9]; in the test on Escherichia coli [10]) was “inactive” throughout. In addition, the “diameter of the inhibition zone (DIZ)” value in test [6] was 23 mm. Moreover, the “growth inhibition (GI)” value (in [11]; in the test with Escherichia coli [7]) was “inactive” each time. Moreover, the “growth inhibition (GI)” value in test [12] is “Active”. For the same compound, in [4], the MIC worked out at 250 µM (≈ 99.3 µg/mL).

As for `CCCC(=O)OCOP(=O)(CCCN(O)C=O)OCOC(=O)CCC`, the “growth inhibition (GI)” value (in test [6]; with Escherichia coli [7]) was “inactive” in each case.

Consider `CCCC(=O)OCOP(=O)(CCCC(=O)NO)OCOC(=O)CCC`, for which the “growth inhibition (GI)” value (in [6]; in the test with Escherichia coli [7]) was “inactive” each time.

For `O=C(CCCP(=O)(O)O)NO`, half-maximal inhibition in test [8] (IC50) required 1480 nM. In test [6], the “growth inhibition (GI)” value was “inactive”.

The compound `CN(O)C(=O)CCCP(=O)(O)O` returned a half-inhibitory concentration (IC50) in test [8] of 410 nM. The “growth inhibition (GI)” value in test [6] was “inactive”.

Turning to `O=C(CCCP(=O)(OCOC(=O)c1ccccc1)OCOC(=O)c1ccccc1)NO`, the “growth inhibition (GI)” value (in test [6]; with Escherichia coli [7]) was “inactive” in each case.

For the compound `CC(C)(C)C(=O)OCOP(=O)(CCCC(=O)NO)OCOC(=O)C(C)(C)C`, the “growth inhibition (GI)” value (in test [6]; in the test with Escherichia coli [7]) was “inactive” in each case.

Take `O=CN(O)CCCP(=O)(O)O` [FOSMIDOMYCIN]: the IC50 is 80 nM in test [13] and 510 nM in [8]. Also, the “growth inhibition (GI)” value in test [6] was “inactive”.

`CCCC(=O)OCOP(=O)(CCCN(O)C(C)=O)OCOC(=O)CCC`: the inhibition result (in test [9]; in the test with Escherichia coli [10]) was “inactive” throughout. In addition, the “growth inhibition (GI)” value (in [6]; in the test with Escherichia coli [7]) was “inactive” each time.
